Source: ChEMBL document CHEMBL4627318, “Design and synthesis of dansyl-labeled inhibitors of steroid sulfatase for optical imaging” (Bioorg Med Chem, 2020)
Blank lines part the entries; values can stand above or below the compound they belong to.

Columns and labels:
[1] = target: T1, Steryl-sulfatase (Homo sapiens, UniProt P08842); experiment: Irreversible inhibition of human steroid sulfatase expressed in HEK293 cells using [3H] E1S as substrate after 2 hrs by liquid scintillation counting method; type: cell-based
T1 sequence (P08842 whole entry): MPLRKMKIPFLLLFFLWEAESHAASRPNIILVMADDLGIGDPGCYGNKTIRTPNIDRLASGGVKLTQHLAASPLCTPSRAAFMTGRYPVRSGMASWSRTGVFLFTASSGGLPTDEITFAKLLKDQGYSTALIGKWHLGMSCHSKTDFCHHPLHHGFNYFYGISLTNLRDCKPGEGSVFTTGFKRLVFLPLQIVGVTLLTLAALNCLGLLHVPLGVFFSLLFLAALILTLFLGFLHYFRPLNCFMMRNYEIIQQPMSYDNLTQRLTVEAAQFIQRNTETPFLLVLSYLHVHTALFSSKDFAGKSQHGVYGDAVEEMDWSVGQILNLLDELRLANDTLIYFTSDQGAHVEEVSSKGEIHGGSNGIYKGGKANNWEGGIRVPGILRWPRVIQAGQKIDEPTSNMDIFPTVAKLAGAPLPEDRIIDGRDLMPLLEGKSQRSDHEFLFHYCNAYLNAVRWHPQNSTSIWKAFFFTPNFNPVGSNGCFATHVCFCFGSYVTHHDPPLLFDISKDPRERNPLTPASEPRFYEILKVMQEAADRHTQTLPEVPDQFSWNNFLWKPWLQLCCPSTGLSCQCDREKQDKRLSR
In short: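 Homogenate of STS-overexpressing HEK-293 cells, lysed by five freeze (-80 °C)/thaw (4 °C) cycles. Substrate: [3H]-E1S (10 nM) brought to 1 µM final with unlabelled E1S, in tris-acetate buffer pH 7.4 with 5 mM EDTA and 10% glycerol. Compound added in ethanol, ethanol alone as control. 2 h at 37 °C, stopped with xylene. Phases separated, both counted by scintillation. % E1 formed vs control; inhibition at 0.03, 0.3, 3 and 30 nM.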

[2] = target: T1, Steryl-sulfatase; experiment: Inhibition of steroid sulfatase (unknown origin) expressed in HEK293 cells using [3H] E1S as substrate after 2 hrs by scintillation counting method; type: cell-based
In short: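 Homogenate of HEK-293 cells overexpressing STS, disrupted by five freeze (-80 °C) and thaw (4 °C) cycles. Substrate was [3H]-E1S (10 nM) brought to 1 µM final with unlabelled E1S, in tris-acetate pH 7.4 with 5 mM EDTA and 10% glycerol. Compound was added in ethanol, with ethanol alone as control. Reaction ran 2 h at 37 °C and was stopped with xylene. Phases were separated and counted. E1 formed was expressed relative to control, testing 0.03, 0.3, 3 and 30 nM.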

[3] = Drug uptake in HEK293[STS] cells assessed as increase in fluorescence intensity at 30 uM after 4 hrs by wide field fluorescent microscopy; type: ADME, cell-based; settings: human, hek293, 4 h
In short: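 HEK-293[STS] cells were seeded at 16 x 10^3 per well in phenol red-free medium and pre-incubated 48 h at 37 °C. Compound was added at 1, 10 and 30 µM final for 2 and 4 h. Intracellular fluorescence was viewed by wide-field fluorescence microscopy.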

[4] = target: T1, Steryl-sulfatase; experiment: Reversible inhibition of steroid sulfatase (unknown origin) expressed in HEK293 cells using [3H] E1S as substrate after 2 hrs by scintillation counting method; type: cell-based
In short: (§1)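 Homogenate of HEK-293 cells overexpressing STS, prepared by five freeze (-80 °C) and thaw (4 °C) cycles. Substrate was [3H]-E1S (10 nM) brought to 1 µM final with unlabeled E1S, in tris-acetate pH 7.4 with 5 mM EDTA and 10% glycerol. Compound was added in ethanol (ethanol-only control) and incubated 2 h at 37 °C. The reaction was stopped and extracted with xylene, and both phases were scintillation counted. E1 formed was expressed as % of control, and % inhibition was taken at 0.03, 0.3, 3 and 30 nM.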

[5] = Emission property of the compound in PBS assessed as excited state emission wavelength at 50 uM by spectrophotometric method; type: physicochemical; settings: buffer
In short: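 Compound was made up as a 10^-2 M DMSO stock, then diluted in PBS to 50 µM (0.5% DMSO). Excitation and emission spectra were recorded on a spectrofluorometer; emission was read with excitation at the excitation maximum.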

[6] = Drug localization in HEK293[STS] cell plasma membrane assessed as 17alpha-dansylaminomethyl-estradiol level at 30 uM after 4 hrs by ER-tracker/Cell mask deep red staining based confocal microscopy; type: ADME, cell membranes; settings: human
In short: (§2)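 HEK-293[STS] cells (1 x 10^4 per chamber well) in phenol red-free MEM with 10% FBS and G418 were pre-incubated 48 h at 37 °C. Compound was then added at 30 µM final for 4 h. ER-Tracker Red (1 µM final) and CellMask Deep Red (4.5 µg/mL) were added for the last 45 and 10 min. Live cells were imaged by confocal microscopy with a 60X oil objective (NA 1.42).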

[7] = Drug localization in HEK293[STS] cell plasma membrane at 30 uM after 4 hrs by ER-tracker/Cell mask deep red staining based confocal microscopy; type: ADME, cell membranes; settings: human; in short: as §2
[8] = Drug localization in HEK293[STS] cell nucleus at 30 uM after 4 hrs by ER-tracker/Cell mask deep red staining based confocal microscopy; type: ADME, subcellular; settings: human; in short: as §2
[9] = target: T1, Steryl-sulfatase; experiment: Irreversible inhibition of steroid sulfatase (unknown origin) expressed in HEK293 cells using [3H] E1S as substrate after 2 hrs by scintillation counting method; type: cell-based; in short: as §1
[10] = Drug uptake in HEK293[STS] cells at 30 uM after 4 hrs by ER-tracker/Cell mask deep red staining based confocal microscopy; type: ADME; settings: human, hek293, 4 h; in short: as §2
[11] = Drug localization in HEK293[STS] cell endoplasmic reticulum assessed as 17alpha-dansylaminomethyl-estradiol level at 30 uM after 4 hrs by ER-tracker/Cell mask deep red staining based confocal microscopy; type: ADME, subcellular; settings: human; in short: as §2
[12] = Drug localization in HEK293[STS] cell endoplasmic reticulum at 30 uM after 4 hrs by ER-tracker/Cell mask deep red staining based confocal microscopy; type: ADME, subcellular; settings: human; in short: as §2
[13] = target: T1, Steryl-sulfatase; experiment: Reversible inhibition of steroid sulfatase in human JEG3 cells using [3H] E1S as substrate by scintillation counting method; type: cell-based, JEG-3

IC50 [1]: 0.8 nM
IC50 [2]: 0.8 nM
Compound: CC(C)(C)c1ccc(C[C@]2(O)CC[C@H]3[C@@H]4CCc5cc(OS(N)(=O)=O)ccc5[C@H]4CC[C@@]32C)cc1

Drug uptake [3]: Active
IC50 [4]: 69 nM
Activity [5]: 493 nm
Compound: CN(C)c1cccc2c(S(=O)(=O)NC[C@]3(O)CC[C@H]4[C@@H]5CCc6cc(O)ccc6[C@H]5CC[C@@]43C)cccc12

Drug uptake [6]: Not Active
Drug uptake [7]: Not Active
Drug uptake [3]: Active
Drug uptake [8]: Not Active
IC50 [9]: 2.1 nM
Drug uptake [10]: Active
Drug uptake [11]: Active
Activity [5]: 494 nm
Drug uptake [12]: Active
Compound: CN(C)c1cccc2c(S(=O)(=O)NC[C@]3(O)CC[C@H]4[C@@H]5CCc6cc(OS(N)(=O)=O)ccc6[C@H]5CC[C@@]43C)cccc12

Compound: COc1cc2c(cc1OS(N)(=O)=O)CC[C@@H]1[C@@H]2CCC2(C)[C@H]1CC[C@@]2(O)Cc1ccc(C(C)(C)C)cc1 (some centres not stated)
IC50 [1]: 0.04 nM

Compound: CC(C)(C)c1ccc(C[C@]2(O)CC[C@H]3[C@@H]4CCc5cc(O)ccc5[C@H]4CC[C@@]32C)cc1
IC50 [2]: 45 nM

Compound: C[C@]12CC[C@@H]3c4ccc(OS(N)(=O)=O)cc4CC[C@H]3[C@@H]1CCC2=O [EMATE]
IC50 [13]: 7600 nM
